Results reported in ChEMBL document CHEMBL1154596, “The effects of C-terminal modifications on the opioid activity of [N-benzylTyr(1)]dynorphin A-(1-11) analogues” (J Med Chem, 2009).
pKi: −log10 of the molar value.

What was measured:
Rattus norvegicus = organism: Rattus norvegicus; assay: Selectivity ratio of Ki for rat kappa opioid receptor to Ki for rat mu opioid receptor
[1] = target: Kappa-type opioid receptor (Rattus norvegicus) (UniProt P34975); assay: Activity at rat kappa opioid receptor expressed in CHO cells assessed as inhibition of adenylyl cyclase activity at 10 uM relative to Dyn A-(1-13)NH2; format: functional, cell-based
How it was run: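 CHO cells stably expressing cloned rat KOR. Adenylyl cyclase inhibition was measured with each peptide at 10 μM. Efficacy is expressed relative to the maximal inhibition by the reference agonist Dyn A-(1-13)NH2 (100 nM). Values are mean ± SEM of at least three independent experiments.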

[2] = Selectivity ratio of Ki for rat kappa opioid receptor to Ki for mouse delta opioid receptor
[3] = target: Delta-type opioid receptor (Mus musculus, UniProt P32300); assay: Displacement of [3H]DPDPE from mouse delta opioid receptor expressed in CHO cells; format: cell-based
How it was run: (§1)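 Radioligand competition binding on membranes of CHO cells stably expressing cloned rat KOR, rat MOR or mouse DOR. Ki values are mean ± SEM of at least three independent experiments.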

[4] = target: Kappa-type opioid receptor (Rattus norvegicus, UniProt P34975); assay: Displacement of [3H]diprenorphine from rat kappa opioid receptor expressed in CHO cells; format: cell-based
How it was run: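 Radioligand competition binding on membranes of CHO cells stably expressing cloned rat KOR, rat MOR or mouse DOR. […] Ki values are mean ± SEM of at least three independent experiments.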

Mu-type opioid receptor = Mu-type opioid receptor (Rattus norvegicus, UniProt P33535); assay: Displacement of [3H]DAMGO from rat mu opioid receptor expressed in CHO cells; format: cell-based; how it was run: as §1
Chain of Mu-type opioid receptor (P33535 whole entry): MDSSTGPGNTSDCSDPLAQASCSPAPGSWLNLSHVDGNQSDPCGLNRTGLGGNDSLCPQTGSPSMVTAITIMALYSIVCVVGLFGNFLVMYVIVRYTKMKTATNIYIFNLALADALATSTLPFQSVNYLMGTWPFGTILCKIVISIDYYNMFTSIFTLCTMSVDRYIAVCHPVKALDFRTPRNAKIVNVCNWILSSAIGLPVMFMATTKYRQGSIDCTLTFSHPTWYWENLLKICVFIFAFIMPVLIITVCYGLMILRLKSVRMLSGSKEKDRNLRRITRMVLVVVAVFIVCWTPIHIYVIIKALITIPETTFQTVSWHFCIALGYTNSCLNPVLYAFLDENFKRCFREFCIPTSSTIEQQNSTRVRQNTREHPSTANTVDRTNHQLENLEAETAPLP

Chain of Kappa-type opioid receptor (Rattus norvegicus) (P34975 whole entry): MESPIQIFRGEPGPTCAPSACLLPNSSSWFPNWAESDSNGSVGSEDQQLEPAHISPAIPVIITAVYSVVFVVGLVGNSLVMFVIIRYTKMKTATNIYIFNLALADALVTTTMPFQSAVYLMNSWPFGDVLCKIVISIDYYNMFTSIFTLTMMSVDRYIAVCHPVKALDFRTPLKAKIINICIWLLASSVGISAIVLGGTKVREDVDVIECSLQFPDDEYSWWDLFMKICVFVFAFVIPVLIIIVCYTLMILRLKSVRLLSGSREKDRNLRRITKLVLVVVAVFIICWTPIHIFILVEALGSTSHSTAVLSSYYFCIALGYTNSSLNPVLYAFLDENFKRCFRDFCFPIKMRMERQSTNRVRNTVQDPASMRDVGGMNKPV
Chain of Kappa-type opioid receptor (P34975 whole entry): as above
Chain of Delta-type opioid receptor (P32300 whole entry): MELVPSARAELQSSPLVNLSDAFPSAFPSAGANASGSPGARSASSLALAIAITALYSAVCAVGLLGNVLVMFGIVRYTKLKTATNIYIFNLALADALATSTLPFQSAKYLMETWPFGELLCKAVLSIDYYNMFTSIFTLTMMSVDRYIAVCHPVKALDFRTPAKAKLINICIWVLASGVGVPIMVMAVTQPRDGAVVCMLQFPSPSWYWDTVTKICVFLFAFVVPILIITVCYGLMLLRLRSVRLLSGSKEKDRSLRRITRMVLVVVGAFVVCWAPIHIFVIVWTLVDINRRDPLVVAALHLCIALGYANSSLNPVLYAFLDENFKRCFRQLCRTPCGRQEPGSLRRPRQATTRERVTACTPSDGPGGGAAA

SMILES | Ratio Ki (Rattus norvegicus) | inhibition [1] | Ratio Ki [2] | pKi [3] | pKi [4] | pKi (Mu-type opioid receptor)
CC(C)C[C@H](NC(=O)[C@H](Cc1ccccc1)NC(=O)CNC(=O)CNC(=O)[C@H](Cc1ccc(O)cc1)NCc1ccccc1)C(=O)N[C@@H](CCCNC(=N)N)C(=O)N[C@@H](CCCNC(=N)N)C(=O)N[C@H](C)C(=O)N[C@@H](CCCNC(=N)N)C(=O)N1CCC[C@H]1C(=O)N[C@@H](CCCCN)C(N)=O | 11 | 70% | 80 |  |  | 
CC(=O)NC[C@H](NC(=O)[C@H](CCCNC(=N)N)NC(=O)[C@H](CCCNC(=N)N)NC(=O)[C@@H](CC(N)=O)NC(=O)[C@H](Cc1ccccc1)NC(=O)CNC(=O)CNC(=O)[C@H](Cc1ccc(O)cc1)NCc1ccccc1)C(=O)N[C@@H](CCCNC(=N)N)C(=O)N1CCC[C@H]1C(=O)N[C@@H](CCCCN)C(N)=O | 25 |  | 149 | < 5.00 | 7.17 | 5.78
CC[C@H](C)[C@H](NC(=O)[C@H](CCCNC(=N)N)N(C)C(=O)[C@H](CCCNC(=N)N)NC(=O)[C@H](CC(C)C)NC(=O)[C@H](Cc1ccccc1)NC(=O)CNC(=O)CNC(=O)[C@H](Cc1ccc(O)cc1)NCc1ccccc1)C(=O)N[C@@H](CCCNC(=N)N)C(=O)N1CCC[C@@H]1C(=O)N[C@@H](CCCCN)C(N)=O |  | 70% |  |  |  | 
CC(C)C[C@H](NC(=O)[C@H](Cc1ccccc1)NC(=O)CNC(=O)CNC(=O)[C@H](Cc1ccc(O)cc1)NCc1ccccc1)C(=O)N[C@@H](CCCNC(=N)N)C(=O)N(C)[C@@H](CCCNC(=N)N)C(=O)N[C@H](C)C(=O)N[C@@H](CCCNC(=N)N)C(=O)N1CCC[C@H]1C(=O)N[C@@H](CCCCN)C(N)=O | 14 | 70% | 147 |  |  | 
CC(C)C[C@H](NC(=O)[C@H](Cc1ccccc1)NC(=O)CNC(=O)CNC(=O)[C@H](Cc1ccc(O)cc1)NCc1ccccc1)C(=O)N[C@@H](CCCNC(=N)N)C(=O)N[C@@H](CCCNC(=N)N)C(=O)N[C@H](C)C(=O)N[C@@H](CCCNC(=N)N)C(=O)N1CCC[C@@H]1C(=O)N[C@@H](CCCCN)C(N)=O | 15 | 70% | 109 |  |  | 
CC[C@H](C)[C@H](NC(=O)[C@H](CCCNC(=N)N)N(C)C(=O)[C@H](CCCNC(=N)N)NC(=O)[C@H](CC(C)C)NC(=O)[C@H](Cc1ccccc1)NC(=O)CNC(=O)CNC(=O)[C@H](Cc1ccc(O)cc1)NCc1ccccc1)C(=O)N[C@@H](CCCNC(=N)N)C(=O)N1CCC[C@H]1C(=O)N[C@@H](CCCCN)C(N)=O |  | 70% |  |  |  | 
CC(C)C[C@H](NC(=O)[C@H](Cc1ccccc1)NC(=O)CNC(=O)CNC(=O)[C@H](Cc1ccc(O)cc1)NCc1ccccc1)C(=O)N[C@@H](CCCNC(=N)N)C(=O)N(C)[C@@H](CCCNC(=N)N)C(=O)N[C@H](C)C(=O)N[C@@H](CCCNC(=N)N)C(=O)N1CCC[C@@H]1C(=O)N[C@@H](CCCCN)C(N)=O | 16 | 70% | 151 |  |  | 
